Compounds with a hit are over-represented: about 3% of the library has one in this group of screens.
M4 antag = antagonists of human muscarinic M4 receptor (CHRM4) | P08173 | CHO-hM4 cells, ACh EC80, Fluo-8 calcium fluorescence | inhibition, % at 3 µM | actives 0.73% (n = 360,000);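 active = inhibition above its plate's cutoff, the mean inhibition of sample wells plus 3 SD, cut at about 27% in these data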;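 note: 0% = acetylcholine EC80 with DMSO and 100% = DMSO without agonist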
Target sequence (P08173 whole entry, looked up): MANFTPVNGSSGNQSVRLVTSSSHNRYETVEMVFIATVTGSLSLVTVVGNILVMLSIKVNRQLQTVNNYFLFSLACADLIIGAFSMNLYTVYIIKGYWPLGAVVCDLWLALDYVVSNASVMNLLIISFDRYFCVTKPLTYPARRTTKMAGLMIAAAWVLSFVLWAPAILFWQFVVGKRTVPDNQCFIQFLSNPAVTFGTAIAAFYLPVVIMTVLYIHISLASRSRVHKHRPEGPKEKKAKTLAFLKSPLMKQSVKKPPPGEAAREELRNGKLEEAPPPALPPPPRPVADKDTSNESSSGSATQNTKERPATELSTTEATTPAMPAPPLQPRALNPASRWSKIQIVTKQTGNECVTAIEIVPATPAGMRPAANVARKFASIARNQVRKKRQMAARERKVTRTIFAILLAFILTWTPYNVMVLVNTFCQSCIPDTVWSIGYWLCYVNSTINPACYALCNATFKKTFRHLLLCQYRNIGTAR
CHRM4 agonist = CHRM4 agonism in calcium assay; P08173; CHO-K1 hM4/Gqi5, Fluo-8 calcium fluorescence; vehicle 0%, full acetylcholine response 100%; activation, % at 3 µM; actives 0.14% (n = 360,000); AID 624127;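 active = activation above the run mean over all test wells plus 3 SD, cut at about 32% in these data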;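 note: peak over basal fluorescence ratio per well then scaled between controls; 0% = DMSO wells and 100% = acetylcholine at EC100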
TAAR1 antagonist = human TAAR1 antagonism; actives 1.5% (n = 360,000); CHO RD-HGA16 TAAR1, Fluo-8 calcium fluorescence, antagonist; Q96RJ0; inhibition, % at 3 µM; AID 624466;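 active = inhibition above a per-plate cutoff, the mean inhibition of test compounds on that plate plus 3 SD, cut at about 49% in these data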;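 note: 0% = DMSO plus EC80 beta-PEA response and 100% = DMSO alone without agonist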
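System: RD-HGA16 CHO cells with stable hTAAR1 and Gα16 | Probe or stimulus: EC80 β-phenethylamine stimulus | Dosing: 3 µM, single point | Times: Dye loading 75 min at 37 °C, then 30 min room temperature | Measured by: Fluo-8 calcium-sensitive fluorescence | Read-out basis: % inhibition of agonist calcium response | Replicates: n of 1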
M4 PAM = CHRM4 positive allosteric modulation; CHO-K1 hM4/Gqi5, Fluo-8 calcium fluorescence, ACh EC20; 0% = ACh EC20, 100% = maximal ACh; activation, % at 3 µM; actives 0.4% (n = 360,000);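 active = activation above its plate's cutoff, the mean activation of sample wells plus 3 SD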
TAAR1 agonist = agonists of human TAAR1. Q96RJ0. CHO RD-HGA16 TAAR1, Fluo-8 calcium fluorescence; vehicle wells 0%, saturating PEA agonist 100%. activation, % at 3 µM. actives 0.99% (n = 360,000);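 active = activation above the mean activation of all test compounds in the run plus 3 SD, cut at about 38% in these data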
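test system = CHO RD-HGA16 cells carrying human TAAR1 plus Gα16 | schedule = 17-24 h seeding, 75 min 37 °C dye, 30 min RT | compound dosing = 3 µM single concentration | control set = DMSO and PEA EC100 | replicates = n 1 | signal = Fluo-8 fluorescence, 5 s baseline then 140 s kinetic read | measure = percent activation vs PEA EC100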
TAAR1 nonsel count = nonselective antagonist in TAAR1 antagonist counter-screen; inhibition, % at 3 µM; shares compounds with TAAR1 antagonist; counterscreen cell line, calcium fluorescence, antagonist mode; actives 77% (n = 2,400); AID 651780; in the data active = inhibition above about 22%;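 note: CHO-Ga16 host cells stimulated with ATP at an EC80 level; 0% = agonist EC80 plus vehicle and 100% = vehicle without agonist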
TAAR1 antag conf = confirmation of human TAAR1 antagonists; shares compounds with TAAR1 antagonist; TAAR1-expressing cells, fluorescence antagonist read-out; inhibition, % at 3 µM; actives 40% (n = 2,400); AID 651785; in the data active = inhibition above about 49%;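 note: CHO-Ga16 host cells challenged with agonist PEA near its EC80; 0% = agonist at EC80 plus vehicle and 100% = vehicle with no agonist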
Ga16 ag counter-1 = counter-screen for TAAR1 antagonists: nonselective Ga16 agonists. shares compounds with TAAR1 antagonist. Ga16-expressing cells, calcium fluorescence, agonist counterscreen. activation, % at 3 µM. actives 18% (n = 2,400). AID 651953; in the data active = activation above about 12%;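 note: 0% = vehicle wells and 100% = saturating stimulus response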
TAAR1 ag counter = activates human TAAR1 in antagonist counter-screen; activation, % at 3 µM; shares compounds with TAAR1 antagonist; hTAAR1 cell line, fluorescence activation, agonist mode; actives 2% (n = 2,400); in the data active = activation above about 37%;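 note: CHO cells stably expressing TAAR1 with calcium dye readout; 0% = DMSO vehicle and 100% = full agonist response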
TAAR1 ag conf = human TAAR1 agonism, confirmed. actives 82% (n = 2,400). shares compounds with TAAR1 agonist. activation, % at 3 µM. CHO RD-HGA16 TAAR1, Fluo-8 calcium fluorescence; scaled: DMSO 0%, maximal phenethylamine 100%. AID 651783;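 active = activation above a cutoff set at the run's mean compound activation plus 3 SD, cut at about 39% in these data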
Ga16 ag counter-2 = nonselective agonist in parental cells, TAAR1 agonist counter-screen. shares compounds with TAAR1 agonist. CHO-Ga16 parental, Fluo-8 calcium fluorescence; normalized to maximal ATP response, DMSO zero. activation, % at 3 µM. actives 50% (n = 2,400);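 active = activation above the run cutoff, the mean activation over all tested wells plus 3 SD, cut at about 12% in these data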;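 note: 0% = DMSO wells and 100% = maximal ATP response on the peak over basal ratio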
TAAR1 desensitize = TAAR1 response desensitization, agonist counter-screen; inhibition, % at 3 µM; CHO RD-HGA16 hTAAR1, Fluo-8 calcium, beta-PEA response inhibition; actives 46% (n = 2,400); shares compounds with TAAR1 agonist; AID 651951;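 active = inhibition above the run cutoff, the mean inhibition of all test compounds plus 3 SD, cut at about 49% in these data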;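 note: beta-PEA stimulus applied at its EC80; loss of beta-PEA calcium signal after compound pretreatment read as receptor desensitization; 0% = DMSO with beta-PEA at EC80 and 100% = DMSO alone without agonist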
Ga16 antag count = nonselective Ga16 antagonist in TAAR1 agonist counter-screen. shares compounds with TAAR1 agonist. CHO-Ga16 ATP-induced calcium, Fluo-8 fluorescence. inhibition, % at 3 µM. actives 39% (n = 2,400). AID 651952;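 active = inhibition above the plate's mean compound inhibition plus 3 SD, computed per plate, cut at about 22% in these data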;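 note: 0% = EC80 ATP with DMSO and 100% = DMSO wells without ATP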
* hit, by the source's call; . = no result given.

SMILES | M4 antag | CHRM4 agonist | TAAR1 antagonist | M4 PAM | TAAR1 agonist | TAAR1 ag conf | Ga16 ag counter-2 | TAAR1 desensitize | Ga16 antag count | others
O=C(c1cccnc1)N1CCc2ccccc21 | -4 | 0 | 12 | -5 | 5 | . | . | . | .
C#CCNC(=O)C[C@@H]1C[C@@]2(C(=O)OCC)CCC=C2N(Cc2ccc(Cl)cc2Cl)C1=O | -10 | 0 | -19 | 11 | -2 | . | . | . | .
Clc1ccc(CNC2CCN(Cc3ccccc3)CC2)cc1 | 7 | 3 | -2 | -10 | 1 | . | . | . | .
Cc1[nH]c2ccccc2c1C(=O)c1cc(Cc2ccccc2)sc1N | 4 | 3 | -36 | 5 | 1 | . | . | . | .
O=C(CSc1nc2[nH]ncc2c(=O)[nH]1)NCCc1ccccc1 | -6 | 0 | 12 | -3 | 57* | 29 | 0 | 13 | 10
CCCCOc1ccc(N2C(=O)CC(N(CCc3ccccc3)C(=O)/C=C/C(=O)O)C2=O)cc1 (stereo unspecified) | 10 | 0 | 1 | -1 | 67* | 78* | 2 | 31 | 0
Cc1ccsc1/C=N\Nc1cn[nH]c(=O)c1Cl | 0 | 1 | 54* | 3 | 74* | 87* | 0 | 77* | 2
Cc1cc(C)c(S(=O)(=O)N2C[C@H]3CON(C)[C@H]3C[C@H]2c2ccc(-n3ccnc3)cc2)c(C)c1 | . | . | -4 | . | -1 | . | . | . | .
O=C(NC(=S)NNC(=O)c1ccccc1O)c1ccccc1 | 5 | 6 | 29 | -2 | 66* | 76* | 66* | 24 | 21
Cc1ccccc1CCNC(=O)CCn1nc(C)c2c(C)n(-c3ccccc3)nc2c1=O | 1 | 2 | -20 | 0 | 1 | . | . | . | .
O=C(COC(=O)c1ccc(F)cc1F)NCc1ccc2c(c1)OCO2 | -2 | 1 | 11 | 0 | 1 | . | . | . | .
COC(=O)C1=C(C)N(Cc2cccc(C(F)(F)F)c2)C(=NCc2ccc3c(c2)OCO3)NC1c1ccc(F)cc1 (stereo unspecified) | . | . | 50* | . | 48* | 35 | 15* | 44 | 36*
CCCN1C(=O)/C(=C\C=C2\N(CC)c3ccccc3C2(C)C)SC1=S | 8 | 4 | 65* | -5 | 69* | 50* | 66* | 73* | 82*
CC(C)CCCN1C(N(C)C)=NC[C@@H]1C | -6 | 1 | 5 | 14 | 2 | . | . | . | .
O=C(CC1C(=O)NCCN1CC1CCCCC1)NCCc1ccc(F)cc1 (stereo unspecified) | -9 | 1 | -17 | -6 | 45* | 50* | 0 | 5 | 2
O=C(NCc1cc(Cl)cc(Cl)c1)c1csc([C@@H]2O[C@H](CO)[C@H](O)[C@H](O)[C@H]2O)n1 | 0 | 0 | 6 | 3 | 3 | . | . | . | .
COc1ccc(CCN2C(=O)CCC3=C2CCCC3=O)cc1OC | -6 | 0 | . | -5 | . | . | . | . | .
COc1ccc(-n2c(Cc3ccccc3)nnc2SCC(=O)N2CCCc3ccccc32)cc1 | -1 | 1 | 12 | 2 | 27 | . | . | . | .
CCC1NC(=O)c2cc3ccccc3cc2-n2c1nc1ccc(F)cc1c2=O (stereo unspecified) | 2 | 1 | 11 | 7 | 0 | . | . | . | .
O=C1c2ccccc2C(=O)N1CCc1nc(-c2ccc(Cl)cc2)no1 | -8 | 9 | 63* | -15 | 19 | . | . | . | . | TAAR1 nonsel count=29*;TAAR1 antag conf=37;Ga16 ag counter-1=6;TAAR1 ag counter=2
COc1ccc(NC(=O)N2CCc3ccccc3C2)c(OC)c1 | -2 | 2 | 20 | 9 | 44* | 48* | 0 | -10 | -4
O=C(CSc1nnc(CNc2ccccc2)o1)N1CCc2ccccc21 | -2 | 3 | 75* | -6 | 74* | 10 | 9 | 14 | 13
COc1ccc(NC(=O)C2(C)Cc3c(-c4ccc5c(c4)OCO5)ccnc3O2)cn1 (stereo unspecified) | -10 | 1 | -32 | 5 | -2 | . | . | . | .
CCOCCCn1c(=S)[nH]c2cc(C(=O)NCCc3ccccc3)ccc2c1=O | 1 | 3 | -9 | 2 | 44* | 50* | 7 | 21 | 10
CCOC(=O)c1c(C)[nH]c(C(=O)NNC(=O)c2ccccc2)c1C | 1 | 1 | . | -2 | . | . | . | . | .
SMILES | M4 antag | CHRM4 agonist | TAAR1 antagonist | M4 PAM | TAAR1 agonist | TAAR1 ag conf | Ga16 ag counter-2 | TAAR1 desensitize | Ga16 antag count | others
O=C(C(=O)N1CCC(CNC(=O)C2COc3ccccc3O2)CC1)c1cc2ccccc2o1 (stereo unspecified) | . | . | -17 | . | 0 | . | . | . | .
Cc1ccsc1/C=N/NC(=O)Cn1nc(C)c([N+](=O)[O-])c1C | 4 | 1 | -6 | -2 | 45* | 72* | 0 | 55* | 6
CSc1ccccc1NC(=O)CSCc1nc2sc(C)c(C)c2c(=O)[nH]1 | 8 | 1 | -21 | -2 | 1 | . | . | . | .
COC(=O)c1sccc1S(=O)(=O)Nc1ccc(C(O)(C(F)(F)F)C(F)(F)F)cc1 | 63* | 133* | 103* | -17 | 169* | 142* | 113* | 103* | 84*
COc1ccc(C(O)(C2CCCCC2)C(CN2CCOCC2)c2ccccc2)cc1 (stereo unspecified) | 17 | 13 | -8 | -6 | 36 | . | . | . | .
N=C1CCCC1C(=S)SCCC(N)=O (stereo unspecified) | -24 | 2 | -31 | 5 | 2 | . | . | . | .
